Converted amounts (≈) assume the structure as drawn. The source made the active and inactive calls. No cut-off for these calls is given here. Non-standard residues stand in square brackets, D forms with d. Residues, ends and D or L forms follow the SMILES beside them. *: point of attachment. Octanoyl(2R-Me,7,8-dehydro) = C=CCCCC[C@@H](C)C(=O)*; Oct7ynoyl(2R-Me) = C#CCCCC[C@@H](C)C(=O)*; NMeY = CN[C@@H](Cc1ccc(O)cc1)C(=O)O; NMeF = CN[C@@H](Cc1ccccc1)C(=O)O; X1 = CC(=O)CCCC[C@@H](C)C(=O)*; Oct(7)enoyl = C=CCCCCCC(=O)*; Oct(7)ynoyl = C#CCCCCCC(=O)*; NMeV = CN[C@H](C(=O)O)C(C)C; X5 = C#CCCCCC(C)CC(C)C(=O)*; Hept6ynoyl = C#CCCCCC(=O)*; X3 = CCCCCC[C@@H](C)C(=O)*; X6 = C#CCCCC[C@H](C)C(=O)*; NMeA = CN[C@@H](C)C(=O)O; X4 = C=CCCCCC(=O)*; X2 = C=CCCCC(=O)*
Experiments:
Leishmania donovani [1] = test: Antileishmanial activity against Leishmania donovani by DNA fluorescence assay; assay type: functional, organism-based
Vero = test: Cytotoxicity against african green monkey Vero cells by MTT assay; assay type: cell-based; conditions: Chlorocebus sabaeus
How it was run: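 Green monkey Vero kidney cells; cell proliferation read by MTT.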

[2] = Selectivity index, ratio of IC50 for african green monkey Vero cells to IC50 for Leishmania donovani; assay type: toxicity, cell-based; conditions: read-out: Ratio IC50
Leishmania donovani [3] = test: Antileishmanial activity against Leishmania donovani at 10 ug/mL by DNA fluorescence assay; assay type: functional, organism-based
How it was run: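 Leishmania donovani; parasite growth read by parasite DNA fluorescence, with amphotericin B as positive control.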

Trypanosoma cruzi [4] = test: Antitrypanosomal activity against Trypanosoma cruzi Tulahuen infected in mouse 3T3 cells assessed as beta-galactosidase activity at 13.5 uM after 7 days by chagas bioassay; assay type: functional, organism-based; conditions: NIH3T3
Plasmodium falciparum = test: Antimalarial activity against chloroquine-resistant Plasmodium falciparum W2 at 13.5 uM after 48 hrs by fluorometric method; assay type: functional, organism-based
Trypanosoma cruzi [5] = test: Antitrypanosomal activity against Trypanosoma cruzi Tulahuen infected in mouse 3T3 cells assessed as beta-galactosidase activity after 7 days by chagas bioassay; conditions: NIH3T3, 168 h
Leishmania donovani [6] = test: Antileishmanial activity against Leishmania donovani at 13.4 uM by DNA fluorescence assay; assay type: functional, organism-based

SMILES | IC50 (Leishmania donovani [1]) | IC50 (Vero) [µM] | selectivity ratio [2] | also measured
C#CCCCCC(=O)N(C)[C@H](C(=O)N(C)[C@H](C(=O)N(C)[C@H](C(=O)N(C)[C@@H](C)C(=O)N(C)[C@@H](Cc1ccccc1)C(=O)N(C)C)C(C)C)C(C)C)C(C)C (Hept6ynoyl-[NMeV][NMeV][NMeV][NMeA][NMeF]-NMe2) | 3.1 µM | 156 | 50.2 | 
C#CCCCCC(=O)N(C)[C@H](C(=O)N(C)[C@H](C(=O)N(C)[C@H](C(=O)N(C)[C@@H](C)C(=O)N(C)[C@@H](Cc1ccccc1)C(=O)O)C(C)C)C(C)C)C(C)C (Hept6ynoyl-[NMeV][NMeV][NMeV][NMeA][NMeF]-OH) | 5.6 µM | 281 | 50.2 | 
C#CCCCCC(=O)N(C)[C@H](C(=O)N(C)[C@H](C(=O)N(C)[C@H](C(=O)N(C)[C@@H](C)C(=O)N(C)[C@@H](Cc1ccccc1)C(=O)OC)C(C)C)C(C)C)C(C)C (Hept6ynoyl-[NMeV][NMeV][NMeV][NMeA][NMeF]-OMe) | > 14 µM | 41.4 |  | 
C=CCCCC(=O)N(C)[C@H](C(=O)N(C)[C@H](C(=O)N(C)[C@H](C(=O)N(C)[C@@H](C)C(=O)N(C)[C@@H](Cc1ccccc1)C(=O)N(C)C)C(C)C)C(C)C)C(C)C (X2-[NMeV][NMeV][NMeV][NMeA][NMeF]-NMe2) | 6.7 µM | 93.1 | 13.9 | 
C=CCCCCC(=O)N(C)[C@H](C(=O)N(C)[C@H](C(=O)N(C)[C@H](C(=O)N(C)[C@@H](C)C(=O)N(C)[C@@H](Cc1ccccc1)C(=O)N(C)C)C(C)C)C(C)C)C(C)C (X4-[NMeV][NMeV][NMeV][NMeA][NMeF]-NMe2) | 2.7 µM | 13.8 | 8.8 | 
C=CCCCCC(=O)N(C)[C@H](C(=O)N(C)[C@H](C(=O)N(C)[C@H](C(=O)N(C)[C@@H](C)C(=O)N(C)[C@@H](Cc1ccccc1)C(=O)O)C(C)C)C(C)C)C(C)C (X4-[NMeV][NMeV][NMeV][NMeA][NMeF]-OH) | > 14 µM | > 70 |  | 
C=CCCCCC(=O)N(C)[C@H](C(=O)N(C)[C@H](C(=O)N(C)[C@H](C(=O)N(C)[C@@H](C)C(=O)N(C)[C@@H](Cc1ccccc1)C(=O)OC)C(C)C)C(C)C)C(C)C (X4-[NMeV][NMeV][NMeV][NMeA][NMeF]-OMe) | > 14 µM | 24.7 |  | 
C#CCCCCC(C)CC(C)C(=O)N(C)[C@@H](Cc1ccccc1)C(=O)N[C@@H](C)C(=O)N(C)[C@@H](C)C(=O)N(C)[C@@H](Cc1ccc(OC)cc1)C(N)=O (stereo not given in full) (X5-[NMeF]A[NMeA][NMeY](Me)-NH2) |  |  |  | Activity (Leishmania donovani [3]): inactive
C#CCCCC[C@H](C)C(=O)N(C)[C@@H](Cc1ccccc1)C(=O)N[C@@H](C)C(=O)N(C)[C@@H](C)C(=O)N(C)[C@@H](Cc1ccc(OC)cc1)C(N)=O (X6-[NMeF]A[NMeA][NMeY](Me)-NH2) |  |  |  | Activity (Leishmania donovani [3]): inactive
C#CCCCC[C@H](C)C(=O)N(C)[C@H](C(=O)N(C)[C@H](C(=O)N(C)[C@H](C(=O)N(C)[C@@H](Cc1ccccc1)C(N)=O)C(C)C)C(C)C)C(C)C (X6-[NMeV][NMeV][NMeV][NMeF]-NH2) |  |  |  | Activity (Leishmania donovani [3]): inactive
C#CCCCC[C@H](C)C(=O)N(C)[C@H](C(=O)N(C)[C@H](C(=O)N(C)[C@H](C(=O)N(C)[C@H](C(N)=O)C(C)C)C(C)C)C(C)C)C(C)C (X6-[NMeV][NMeV][NMeV][NMeV]-NH2) |  |  |  | Activity (Leishmania donovani [3]): inactive
C=CCCCCCC(=O)N(C)[C@H](C(=O)N(C)[C@H](C(=O)N(C)[C@H](C(=O)N(C)[C@@H](C)C(=O)N(C)[C@@H](Cc1ccccc1)C(=O)O)C(C)C)C(C)C)C(C)C ({Oct(7)enoyl}-[NMeV][NMeV][NMeV][NMeA][NMeF]-OH) | 4.1 µM | 192 | 46.9 | 
C=CCCCCCC(=O)N(C)[C@H](C(=O)N(C)[C@H](C(=O)N(C)[C@H](C(=O)N(C)[C@@H](C)C(=O)N(C)[C@@H](Cc1ccccc1)C(=O)OC)C(C)C)C(C)C)C(C)C ({Oct(7)enoyl}-[NMeV][NMeV][NMeV][NMeA][NMeF]-OMe) | > 14 µM | 18.8 |  | 
C#CCCCCCC(=O)N(C)[C@H](C(=O)N(C)[C@H](C(=O)N(C)[C@H](C(=O)N(C)[C@@H](C)C(=O)N(C)[C@@H](Cc1ccccc1)C(=O)N(C)C)C(C)C)C(C)C)C(C)C ({Oct(7)ynoyl}-[NMeV][NMeV][NMeV][NMeA][NMeF]-NMe2) | 5.9 µM | 159 | 27 | 
C#CCCCCCC(=O)N(C)[C@H](C(=O)N(C)[C@H](C(=O)N(C)[C@H](C(=O)N(C)[C@@H](C)C(=O)N(C)[C@@H](Cc1ccccc1)C(=O)O)C(C)C)C(C)C)C(C)C ({Oct(7)ynoyl}-[NMeV][NMeV][NMeV][NMeA][NMeF]-OH) | > 14 µM | > 68.9 |  | 
C#CCCCCCC(=O)N(C)[C@H](C(=O)N(C)[C@H](C(=O)N(C)[C@H](C(=O)N(C)[C@@H](C)C(=O)N(C)[C@@H](Cc1ccccc1)C(=O)OC)C(C)C)C(C)C)C(C)C ({Oct(7)ynoyl}-[NMeV][NMeV][NMeV][NMeA][NMeF]-OMe) | > 14 µM | 27 |  | 
CC(=O)CCCC[C@@H](C)C(=O)N(C)[C@H](C(=O)N(C)[C@H](C(=O)N[C@H](C(=O)N(C)[C@@H](C)C(=O)N(C)[C@@H](Cc1ccccc1)C(N)=O)C(C)C)C(C)C)C(C)C [ALMIRAMIDE A] (X1-[NMeV][NMeV]V[NMeA][NMeF]-NH2) | > 13.5 µM | 113 |  | Activity (Trypanosoma cruzi [4]): inactive; Activity (Plasmodium falciparum): inactive
C#CCCCC[C@@H](C)C(=O)N(C)[C@H](C(=O)N(C)[C@H](C(=O)N[C@H](C(=O)N(C)[C@@H](C)C(=O)N(C)[C@@H](Cc1ccccc1)C(N)=O)C(C)C)C(C)C)C(C)C [ALMIRAMIDE B] ({Oct7ynoyl(2R-Me)}-[NMeV][NMeV]V[NMeA][NMeF]-NH2) | 2.4 µM | 52.3 | 21.8 | Activity (Trypanosoma cruzi [4]): inactive; Activity (Plasmodium falciparum): inactive
C=CCCCC[C@@H](C)C(=O)N(C)[C@H](C(=O)N(C)[C@H](C(=O)N[C@H](C(=O)N(C)[C@@H](C)C(=O)N(C)[C@@H](Cc1ccccc1)C(N)=O)C(C)C)C(C)C)C(C)C [ALMIRAMIDE C] ({Octanoyl(2R-Me,7,8-dehydro)}-[NMeV][NMeV]V[NMeA][NMeF]-NH2) | 1.9 µM | 33.1 | 17.4 | Activity (Trypanosoma cruzi [4]): inactive; Activity (Plasmodium falciparum): inactive
C[C@@H]1[C@H](O)[C@@H](C)/C=C/C=C/C=C/C=C/C=C/C=C/C=C/[C@H](O[C@@H]2O[C@H](C)[C@@H](O)[C@H](N)[C@@H]2O)C[C@@H]2O[C@](O)(C[C@@H](O)C[C@@H](O)[C@H](O)CC[C@@H](O)C[C@@H](O)CC(=O)O[C@H]1C)C[C@H](O)[C@H]2C(=O)O [AMPHOTERICIN B] | 0.08 µg/mL |  |  | 
CCCCCCCCCCCCCCCCOP(=O)([O-])OCC[N+](C)(C)C [MILTEFOSINE] | 0.5 µM |  |  | 
C#CCCCC[C@@H](C)C(=O)N(C)[C@H](C(=O)N(C)[C@H](C(=O)N(C)[C@H](C(=O)N(C)[C@@H](C)C(=O)N(C)[C@@H](Cc1ccccc1)C(N)=O)C(C)C)C(C)C)C(C)C [MONOMETHYLALMIRAMIDE B] ({Oct7ynoyl(2R-Me)}-[NMeV][NMeV][NMeV][NMeA][NMeF]-NH2) | 1.6 µM |  |  | 
CC1CS(=O)(=O)CCN1/N=C/c1ccc([N+](=O)[O-])o1 (stereo not given) [NIFURTIMOX] |  |  |  | IC50 (Trypanosoma cruzi [5]): 3 µg/mL (≈ 10.4 µM)
C#CCCCC[C@@H](C)C(=O)N(C)[C@H](C(=O)N(C)[C@H](C(=O)N(C)[C@H](C(=O)N(C)[C@@H](C)C(=O)N(C)[C@@H](Cc1ccccc1)C(=O)N(C)C)C(C)C)C(C)C)C(C)C [PERMETHYLALMIRAMIDE B] ({Oct7ynoyl(2R-Me)}-[NMeV][NMeV][NMeV][NMeA][NMeF]-NMe2) | 2.3 µM |  |  | 
CCCCCC[C@@H](C)C(=O)N(C)[C@H](C(=O)N(C)[C@H](C(=O)N[C@H](C(=O)N(C)[C@@H](C)C(=O)N(C)[C@@H](Cc1ccccc1)C(N)=O)C(C)C)C(C)C)C(C)C [TETRAHYDROALMIRAMIDE B] (X3-[NMeV][NMeV]V[NMeA][NMeF]-NH2) | > 13.7 µM |  |  | Activity (Leishmania donovani [6]): inactive
